# Screens as filed in PubChem.
# Sampled rows, rich in hits. Any-hit rate of the full collection: about 12%.
# Diaph act CS: diaphorase activation or chemical reduction counter-screen; Diaphorase/resazurin coupled assay, resorufin fluorescence, 16 min; stronger effect = higher value; 1 = vehicle wells, 0 = NADH-free wells; activation factor at 20 µM; 190,000 tested, 0.005% active;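 active = diaphorase activity raised at least twofold by the compound at 20 µM; inactive = activation factor below 2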
#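 test system = bacterial diaphorase enzyme (C. kluyveri) | quantity = enzyme 0.07 U/mL final | reagent = NADH substrate 0.114 mM plus resazurin dye 0.1 mM, final | incubation = 16 min enzyme reaction, ambient temperature | buffer or medium = HEPES pH 7.4 buffer with MgCl2 and Tween 20 | signal = fluorescence of resorufin, 544 nm excitation, 590 nm emission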
# Lmaj promast: Leishmania major promastigote growth inhibition; 200,000 tested, 9% active; Leishmania major promastigotes, resazurin fluorescence viability; inhibition, % at 10 µM; in the data active = inhibition above about 50%;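 note: promastigotes grown with compound for 44 hours at 28 °C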
# Diaphorase inh: counter-screen for diaphorase-based assays: diaphorase inhibitors and chemical oxidizers; diaphorase resazurin-to-resorufin fluorescence, NADH, 16 min; bacterial (C. kluyveri) enzyme, not human; inhibition, % at 20 µM; 190,000 tested, 0.69% active;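 active = primary screen inhibition at 20 µM above a set limit, cut at about 50% in these data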;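 note: plate controls were DMSO with full reaction for no effect and wells lacking NADH for full effect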
#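 material = Clostridium kluyveri diaphorase enzyme | amount = 0.14 U/mL diaphorase, enzyme working solution | schedule = incubation 16 min, room temperature | detection = fluorescence of resorufin formed from resazurin, Ex 544/Em 590 nm | benchmarks = positive control minus NADH, DMSO neutral control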
# Cl transport mod: modulates chloride dependent transport by human KCC2; AID 1456; 190,000 tested, 2.2% active; Q9H2X9; KCC2 cells, thallium flux FluoZin-2 fluorescence; B-score of Tl+ flux slope (higher = more flux/activation; lower = inhibition) at 10 µM;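 active = thallium flux slope and its plate-corrected score both differing from the plate sample mean at a set confidence after two filtering rounds, in either direction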;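 note: slope of fluorescence scaled to starting intensity during 10 to 20 s after thallium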
# WT yeast gro inh: growth inhibition of WT yeast, mitochondrial fusion screen; mitochondrial fusion phenotypic screen, WT strain; 190,000 tested, 2.1% active; inhibition, % at 10 µM; AID 1362; in the data active = inhibition above about 58%; tested in S. cerevisiae
# ROMK mod: human ROMK K+ channel modulation, primary screen | P48048 | 130,000 tested, 2% active | Tet-inducible ROMK, thallium flux fluorescence; actives lie on both sides | B-score at 10 µM;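 active = signal ratio slope over the read window, or its plate-corrected B-score, at least 3 SD from the plate mean, either direction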;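 note: B-score of the F/F0 ratio slope over 7 to 12 s after thallium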
# Target sequence (P48048 whole entry, looked up): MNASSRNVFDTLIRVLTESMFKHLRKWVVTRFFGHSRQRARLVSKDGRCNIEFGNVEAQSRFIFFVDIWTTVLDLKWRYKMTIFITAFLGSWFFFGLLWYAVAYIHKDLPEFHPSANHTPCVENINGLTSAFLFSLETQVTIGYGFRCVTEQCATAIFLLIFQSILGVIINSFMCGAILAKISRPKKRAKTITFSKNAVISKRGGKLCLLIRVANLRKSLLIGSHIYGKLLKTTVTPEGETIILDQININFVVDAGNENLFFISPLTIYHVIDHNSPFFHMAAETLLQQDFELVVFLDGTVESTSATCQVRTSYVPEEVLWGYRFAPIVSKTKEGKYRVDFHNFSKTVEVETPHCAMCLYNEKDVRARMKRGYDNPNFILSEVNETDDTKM
# KCC2 secondary: KCC2 (human) modulation, secondary assay; normalised thallium flux (F/F0 slope) at 10 µM; shares compounds with Cl transport mod; 3,700 tested, 15% active; HEK293-KCC2, thallium flux, FluoZin2 fluorescence; stronger effect = higher value; AID 1713;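 active = thallium flux slope above the same plate's solvent-only control mean plus 3 SD; inconclusive = the two replicate wells disagree; inactive = no significant difference from solvent-only control wells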
# KCC2 bumet counter: bumetanide-insensitive thallium flux in KCC2 cells with ouabain, counter-screen | shares compounds with Cl transport mod | AID 1714 | 3,700 tested, 49% active | HEK293-KCC2 + bumetanide/ouabain, thallium flux FluoZin2; stronger effect = higher value | normalized thallium flux at 10 µM;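 active = thallium entry rate above the same plate's blocked-transporter control wells by more than 3 SD; inconclusive = the two repeat wells disagree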;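 note: raw slope of fluorescence over initial fluorescence between 10 and 20 s after thallium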
# KCC2 sec2: KCC2 (human) modulation, second secondary assay; 3,700 tested, 23% active; shares compounds with Cl transport mod; HEK293-KCC2, thallium flux FluoZin2 fluorescence; actives lie on both sides; F/F0 rise rate, 10–20 s post-thallium; AID 1715; normalized thallium flux at 10 µM;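 active = thallium flux slope more than 3 SD above or below the plate's solvent-only control mean, mostly below; inconclusive = the two repeat wells disagreed; inactive = no significant shift from solvent-only controls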;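 note: raw slope with 0.1% DMSO as baseline and bumetanide as block control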
# HEK counter1: acts in parental HEK cells, KCC2 counter-screen. shares compounds with Cl transport mod. HEK293 parental cells, thallium flux FluoZin2, ouabain; baseline-ratio fluorescence slope, 10–20 s after thallium. thallium flux rate (normalised fluorescence) at 10 µM. 3,700 tested, 46% active;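 active = thallium flux rate significantly above the same plate's solvent-only control wells, beyond their mean plus 3 SD; inconclusive = the two replicate wells gave conflicting results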
# KCC2 retest ouab: confirmation of human KCC2 modulators with ouabain | shares compounds with Cl transport mod | raw Tl+ flux slope (below DMSO = inhibition, above = activation) at 10 µM | HEK293-KCC2, thallium flux FluoZin2 fluorescence; bidirectional: low = inhibitor, high = activator | 3,700 tested, 48% active;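 active = thallium flux slope beyond 3 SD from same-plate DMSO control mean in most replicates, usually higher, sometimes lower; inconclusive = repeat tests gave conflicting results; inactive = no significant difference from controls in most replicates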;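 note: slope of initial-normalized fluorescence between seconds 10 and 20 after thallium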
# HEK293 Tl flux2: parental HEK flux effect, counter-screen 2 | shares compounds with Cl transport mod | HEK293 parental, thallium flux FluoZin-2 fluorescence slope | thallium flux slope at 10 µM | 3,700 tested, 33% active | AID 1718;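 active = thallium flux slope above the same plate's solvent-control mean plus 3 SD in both duplicate wells; inconclusive = duplicate wells that disagreed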;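 note: run without ouabain in cells lacking the KCC2 cotransporter; slope of fluorescence scaled to its starting value between 10 and 20 s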
# * marks the source's active call; other numbers are inactive results; ? = inconclusive; / = no result given.
SMILES,Diaph act CS,Lmaj promast,Diaphorase inh,Cl transport mod,WT yeast gro inh,ROMK mod,KCC2 secondary,KCC2 bumet counter,KCC2 sec2,HEK counter1,KCC2 retest ouab,HEK293 Tl flux2
Cc1ccc(N=Cc2c(C)[nH]n(-c3ccccc3)c2=O)nc1,/,/,/,13*,/,/,0.011,0.02*,0.032,0.024*,0.026*,0.012
CC(=O)c1cccc(NC(=S)NC(=O)c2ccc(C)cc2)c1,0.7,-7,32,7.2*,10,-0.3,0.0059,0.013*,0.029,0.011*,?,0.012*
CC(C)C(O)(C#CCN1CCCC1)c1ccccc1 (stereo not given),0.8,10,23,0.74,2,/,/,/,/,/,/,/
O=C(O)c1ccc(N2CC3CC(C2)c2cccc(=O)n2C3)c(NC(=S)Nc2ccc(Cl)cc2Cl)c1 (stereo not given),0.9,2,7,15*,-3,0.089,0.011,0.015*,0.035,?,?,0.013
Cc1ccnc(N2CCN(C(=O)CSc3nc4ccccc4nc3N3CCC(C)CC3)CC2)c1,0.8,3,16,4.8*,27,/,0.0056,0.0087*,0.034,0.0094*,?,?
COc1ccc(S(=O)(=O)NCCSCc2ccco2)cc1Cl,0.8,-5,22,6.4*,-13,-1.9,0.006,0.0045,0.03,0.0071,0.017,0.011
O=C(CN1CCOCC1)Nc1ccc([N+](=O)[O-])cc1Br,0.9,-4,9,-0.18,-2,-1.7,/,/,/,/,/,/
O=C(Nc1ccn(-c2ccccc2)n1)c1ccccc1Br,0.9,5,7,-3.1,-1,/,/,/,/,/,/,/
O=C(CSc1nnnn1Cc1ccccc1)Nc1ccc2c(c1)OCCO2,0.8,1,21,-5.1*,25,-0.74,0.0064,0.005,?,0.0072,?,0.011
O=C(NCCOc1ccc(F)cc1)c1ccccc1SCc1ccccc1,0.9,-3,11,-5.4*,43,/,0.0051,?,0.019*,0.0059*,0.012*,0.0089
CCOC(=O)Cc1csc(NC(=S)NC(=O)c2cccc([N+](=O)[O-])c2)n1,0.7,-6,27,9.6*,-2,0.069,0.014*,0.034*,0.036,0.014*,0.034*,0.011
S=c1[nH]nc(-c2ccc(Cl)cc2Cl)n1Cc1ccccc1,0.7,-4,29,9*,51,0.19,0.0059,0.039*,?,0.021*,0.034*,0.023*
Cc1cc(N=Cc2c(O)n(-c3cccc(Cl)c3)c(=O)c3ccccc23)no1,1,1,2,0.96,7,-0.11,/,/,/,/,/,/
CCOc1ccc(CCNC(=O)C2CCCN(S(=O)(=O)c3c(C)n[nH]c3C)C2)cc1OCC (stereo not given),1,0,-2,/,5,/,/,/,/,/,/,/
CCN=C1SC(CC(=O)Nc2ccccc2)C(=O)N1CC (stereo not given),0.9,-3,9,0.69,-14,/,/,/,/,/,/,/
O=C(NCc1ccc(F)cc1)C(=O)Nc1nc(C23CC4CC(CC(C4)C2)C3)cs1,0.9,25,9,8.9*,44,-0.46,0.0054,0.038*,0.033,0.021*,0.034*,0.018*
Cc1onc(-c2c(F)cccc2Cl)c1C(=O)OCC(=O)c1c[nH]c2ccccc12,/,/,/,0.081,/,/,/,/,/,/,/,/
COc1ccc(-n2c(SCC(=O)Nc3cc(C)on3)nc3c(c2=O)SCC3)cc1,0.8,4,19,-0.14,14,/,/,/,/,/,/,/
O=C(NC(=S)Nc1ccccc1N1CCCCC1)c1cccs1,0.8,91*,15,18*,41,0.21,?,0.035*,0.034,0.051*,0.042*,0.016*
COC(=O)c1c(NS(=O)(=O)c2ccc3ccccc3c2)sc2c1CCCC2,0.8,0,22,27*,37,2.3,0.0071,0.065*,0.058*,0.057*,0.057*,0.039*
COc1ccccc1C(=O)NNC(=O)C(=O)NC(C)(C)C,0.9,-5,10,34*,-18,/,0.0057,0.042*,0.044*,0.03*,0.043*,0.029*
O=C(COc1ccccc1)NCC(=O)N/N=C/c1ccc(O)cc1O,/,/,/,-0.09,/,/,/,/,/,/,/,/
CC1(C)Cc2ccccc2C(NN=C2CCCC2)=N1,1,-2,4,/,-6,-0.033,/,/,/,/,/,/
Cc1ccc(NC(=S)N/C(=N/S(=O)(=O)c2ccccc2)c2ccccc2)cc1,0.9,-6,7,/,17,0.83,0.02*,0.03*,0.038*,0.024*,0.031*,0.026*
C/C(=N\NC(=S)NCc1ccccc1)c1cccc(Br)c1,1,-2,-2,4.8*,70*,0.32,0.016,0.017*,0.029,0.0084,0.018,0.011
SMILES,Diaph act CS,Lmaj promast,Diaphorase inh,Cl transport mod,WT yeast gro inh,ROMK mod,KCC2 secondary,KCC2 bumet counter,KCC2 sec2,HEK counter1,KCC2 retest ouab,HEK293 Tl flux2
CCOc1ccccc1N1C(=O)c2ccc(C(=O)Nc3cccnc3)cc2C1=O,1,-9,2,-4.6*,15,/,0.009,0.0069,0.032,0.0076,0.023,0.011
CCN(CC(=O)NCc1ccc(F)cc1)C(=O)COc1ccc2ccccc2c1,0.8,4,15,-0.93,21,/,/,/,/,/,/,/
CC(/C=C/c1ccco1)=N\NC(=O)c1cccc(Cl)c1,0.9,7,9,14*,-1,/,0.005,0.039*,?,0.023*,0.037*,0.026*
Cc1cccc(N2CCN(C(=O)Cn3ccc4ccccc4c3=O)CC2)c1C,0.8,91*,18,-4.5*,-12,/,0.007,0.0041,0.023*,0.0069,0.016*,0.0097
CCCCNC(=S)N/N=C/c1ccc(C)s1,0.9,49,6,4*,10,-0.94,?,0.027*,0.031,0.012*,0.021*,0.014*
NCCCN1CCOCC1,1.1,2,-11,-0.7,-17,0.18,/,/,/,/,/,/
